Measurements as given in ChEMBL document CHEMBL1158417, “Phosphonate analogues of cyclopropavir phosphates and their E-isomers. Synthesis and antiviral activity” (Bioorg Med Chem, 2009).

Experiments:
[1] = (§1) Cytotoxicity against HFF by neutral red uptake assay; type: cell-based; settings: human, HFF cells
Outline: (§2)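 HFF cultures; cytotoxicity determined by neutral red uptake.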

Human gammaherpesvirus 4 [2] = assay: Antiviral activity against Epstein-Barr virus in human H1 cells by DNA hybridization assay; type: functional, organism-based; settings: human gammaherpesvirus 4, H1
Human alphaherpesvirus 1 [3] = assay: Antiviral activity against Herpes simplex virus type 1 in HFF assessed as inhibition of virus-induced cytopathic effect; type: functional, organism-based
Outline: (§3)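 HSV-1 and HSV-2 tested in HFF cultures by inhibition of virus-induced cytopathic effect (CPE); cytotoxicity measured by neutral red uptake.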

[4] = (§4) Cytotoxicity against HFF by visual cytotoxicity assay; type: cell-based; settings: human, HFF cells
Outline: (§5)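 Uninfected HFF cultures scored by visual inspection for cytotoxicity in cells unaffected by virus.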

Murid betaherpesvirus 1 = assay: Antiviral activity against Murine cytomegalovirus in MEF by plaque reduction assay; type: functional, organism-based
Outline: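 Murine CMV titrated by plaque reduction in mouse embryonic fibroblasts (MEF); EC50 from plaque counts.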

[5] = Cytotoxicity against human Daudi cells; type: cell-based
[6] = Cytotoxicity against human CEM cells; type: cell-based; settings: CCRF-CEM cells
[7] = (§6) Cytotoxicity against human replicating KB cells; type: cell-based; settings: KB cells
Outline: (§7)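 Cytotoxicity measured in replicating KB cells, run alongside HSV-1 assays in BSC-1 cells.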

[8] = (§8) Cytotoxicity against MEF; type: cell-based; settings: mouse, MEF cells
Human alphaherpesvirus 2 = assay: Antiviral activity against Herpes simplex virus type 2 in HFF assessed as inhibition of virus-induced cytopathic effect; type: functional, organism-based; outline: as §3
Human alphaherpesvirus 3 [9] = assay: Antiviral activity against Varicella zoster virus in HFF assessed as inhibition of virus-induced cytopathic effect; type: functional, organism-based
Outline: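 VZV in HFF culture; antiviral activity read by cytopathic effect (CPE) inhibition assay.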

Human gammaherpesvirus 4 [10] = assay: Antiviral activity against Epstein-Barr virus in human Akata cells by DNA hybridization assay; type: functional, organism-based; settings: human gammaherpesvirus 4, Akata
Outline: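 EBV replication measured by DNA hybridization assay in Akata cells.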

HFF [11] = assay: as §1; type: cell-based; settings: human, hff; outline: as §2
[12] = Cytotoxicity against human Akata cells; type: cell-based
Human betaherpesvirus 5 [13] = assay: Antiviral activity against drug-resistant Human cytomegalovirus E8 isolate expressing UL97 phosphotransferase with two point mutation in UL97 gene by plaque reduction assay; type: functional, organism-based; settings: Human betaherpesvirus 5, E8
Outline: (§9)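 Plaque reduction with HCMV Towne background strains: wild-type, 2696r (most of UL97 deleted) and E8 (two UL97 point mutations); four drug concentrations, each in duplicate; EC50 read from plaque counts.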

Human betaherpesvirus 5 [14] = assay: Antiviral activity against cyclopropavir-resistant Human cytomegalovirus 2696r expressing most of UL97 phosphotransferase sequence deleted mutant by plaque reduction assay; type: functional, organism-based; settings: Human betaherpesvirus 5, 2696r; outline: as §9
HFF [15] = assay: as §4; type: cell-based; settings: human, hff; outline: as §5
Human alphaherpesvirus 1 [16] = assay: Antiviral activity against Herpes simplex virus type 1 in african green monkey BSC1 cells by plaque reduction assay; type: functional, organism-based; settings: Human alphaherpesvirus 1, BSC-1
Outline: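 HSV-1 plaque reduction in BSC-1 cells; cytotoxicity determined in replicating KB cells.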

KB = assay: as §6; type: cell-based; settings: kb; outline: as §7
MEF = assay: as §8; type: cell-based; settings: mouse, mef
Human betaherpesvirus 5 [17] = assay: Antiviral activity against Human cytomegalovirus AD169 in HFF by cytopathic effect (CPE) inhibition assay; settings: Human betaherpesvirus 5, AD169
Human betaherpesvirus 5 [18] = assay: Antiviral activity against Human cytomegalovirus Towne expressing wild type UL97 phosphotransferase by plaque reduction assay; type: functional, organism-based; settings: Human betaherpesvirus 5, Towne; outline: as §9
Human betaherpesvirus 5 [19] = assay: Antiviral activity against Human cytomegalovirus Towne in HFF by plaque reduction assay; type: functional, organism-based; settings: Human betaherpesvirus 5, Towne
Outline: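 HCMV Towne or AD169 grown in human foreskin fibroblast (HFF) cultures; plaque reduction read-out for EC50; cytotoxicity judged visually in HFF cells not infected by virus.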

Human alphaherpesvirus 1 [20] = assay: Antiviral activity against Herpes simplex virus type 1 in african green monkey BSC1 cells by ELISA; type: functional, organism-based; settings: Human alphaherpesvirus 1, BSC-1
Outline: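 HSV-1 in BSC-1 cells, viral antigen measured by ELISA; cytotoxicity determined in replicating KB cells.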

Human betaherpesvirus 5 [21] = assay: Antiviral activity against Human cytomegalovirus AD169 in HFF by cytopathic effect assay; type: functional, organism-based; settings: Human betaherpesvirus 5, AD169
Outline: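 HCMV strain AD169 grown in human foreskin fibroblast (HFF) cultures; antiviral effect read as inhibition of virus-induced cytopathic effect (CPE).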

Human alphaherpesvirus 3 [22] = assay: Antiviral activity against Varicella zoster virus in HFF by plaque reduction assay; type: functional, organism-based
Outline: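 VZV in HFF culture; antiviral activity measured by plaque reduction assay.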

| Compound | EC50 (Human alphaherpesvirus 1 [3]) [µM] | CC50 [4] [µM] | EC50 (Murid betaherpesvirus 1) [µM] | EC50 (Human alphaherpesvirus 2) [µM] | EC50 (Human alphaherpesvirus 3 [9]) [µM] | EC50 (Human gammaherpesvirus 4 [10]) [µM] | CC50 (HFF [11]) [µM] | EC50 (Human betaherpesvirus 5 [13]) [µM] | EC50 (Human betaherpesvirus 5 [14]) [µM] | EC50 (Human alphaherpesvirus 1 [16]) [µM] | EC50 (Human betaherpesvirus 5 [17]) [µM] | EC50 (Human betaherpesvirus 5 [18]) [µM] | EC50 (Human betaherpesvirus 5 [19]) [µM] | further results |
| --- | --- | --- | --- | --- | --- | --- | --- | --- | --- | --- | --- | --- | --- | --- |
| Nc1nc(O)c2ncn(/C=C3/CC34COP(=O)(O)OC4)c2n1 (centres undefined) | > 301 | > 100 | 7.2 | 242 | > 301 |  |  |  |  |  |  |  |  | CC50 [1]: > 301 µM; EC50 (Human gammaherpesvirus 4 [2]): > 20 µM; CC50 [5]: 150 µM; CC50 [6]: > 100 µM; CC50 [7]: > 100 µM; CC50 [8]: > 301 µM |
| Nc1nc2c(ncn2/C=C2/CC23CCP(=O)(O)OC3)c(=O)[nH]1 (centres undefined) | > 300 |  | 0.4 | > 300 | > 300 | > 100 | > 300 | 4 | 3 | 40 | 11.6 | 4 | 2.4 | CC50 ([12]; akata): > 100 µM; CC50 (HFF [15]): > 100 µM; CC50 (KB): > 100 µM; CC50 (MEF): > 100 µM |
| Nc1nc2c(ncn2/C=C2/CC2(CO)CCP(=O)(O)O)c(=O)[nH]1 (centres undefined) | 59.4 | > 100 | 0.13 | 76.5 |  |  |  | 3.2 | 3 |  | 2.7 | 3.5 | 2.2 | CC50 ([12]; Akata cells): > 100 µM; EC50 (Human alphaherpesvirus 1 [20]): 15 µM |
| Nc1nc2c(ncn2/C=C2\CC23CCP(=O)(O)OC3)c(=O)[nH]1 (centres undefined) |  |  |  |  |  | > 100 |  |  |  | 100 | > 300 |  | > 100 |  |
| Nc1nc2c(ncn2/C=C2\CC2(CO)CCP(=O)(O)O)c(=O)[nH]1 (centres undefined) | > 300 |  |  | > 300 | 191 | > 100 | > 300 |  |  | 100 |  |  | > 100 | EC50 (Human betaherpesvirus 5 [21]): > 300 µM |
| Nc1nc2c(ncn2COCCO)c(=O)[nH]1 [ACYCLOVIR] | 1.3 |  |  | 1.2 |  |  | > 300 |  |  | 0.3 |  |  |  | EC50 (Human alphaherpesvirus 3 [22]): 4.4 µM |
| Nc1nc2c(ncn2/C=C2/CC2(CO)CO)c(=O)[nH]1 [FILOCICLOVIR] | > 380 | > 100 | 0.27 | > 380 | > 380 |  |  | 8 | 28 |  |  | 0.6 | 0.46 | CC50 [1]: > 380 µM; CC50 ([12]; Akata cells): 46 µM; EC50 (Human alphaherpesvirus 1 [20]): > 100 µM; CC50 [7]: > 100 µM; CC50 [8]: > 380 µM |
